T cruzi inh: blocks replication of Trypanosoma cruzi; T. cruzi beta-gal in NIH3T3, luminescence, 90 h; inhibition, % (test concentration not listed); actives 1.4% (n = 300,000);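 active means mean inhibition across valid replicates above about 55%, limit read from the data; inconclusive means mean below that limit but half or more replicates reach it; inactive means mean below it, under half of replicates reach it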;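 further: signal also drops with host cell toxicity which is not excluded here; higher percent means less beta-gal luminescence so fewer parasites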
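compound dosing = single 50 nL compound addition per well in DMSO | material = NIH/3T3 host cells with β-galactosidase reporter T. cruzi | input = 5,000 host fibroblasts per well | timing = ≥90 h infection period, 3 h prior cell attachment | read-out basis = percent inhibition of parasite-derived β-gal signal | detection = GalScreen β-gal luminescence, detergent lysis, 60 min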
Calb FLC: C. albicans growth modulation with fluconazole. C. albicans CaCi-2 + fluconazole, Alamar Blue growth, 48 h. growth inhibition, % (test concentration not listed). actives 0.57% (n = 300,000);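 active means growth inhibition above about 58% in most replicates, limit read from the data, passing the limit was not always enough; inconclusive means exactly half the replicates above a set limit; inactive means most replicates below a set limit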;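 further: all wells also contain fluconazole at 8 µg/ml as a sub-toxic cotreatment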
NLRP3 yeast inh: NALP3 inhibition in yeast; Yeast reconstituted NLRP3/ASC/caspase-1, beta-gal luminescence, 24 h; inhibition, % at 10 µM; actives 0.39% (n = 330,000);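 active means inhibition of 50% or more; inactive means inhibition below 50%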
NALP1 yeast inh: blocks the NALP1 inflammasome reconstituted in yeast; inhibition, % at 10 µM; AID 2071; actives 0.61% (n = 280,000); S. cerevisiae NALP1/ASC/caspase-1 growth, X-gal OD620, 72 h; in the data active means inhibition mostly above about 24%, no sharp cut-off; inactive means mostly below about 32%
PolyA inhibitor: inhibitors of polyadenylation in S. cerevisiae; activity score, % at 12 µM; S. cerevisiae SKY197-pL101 polyadenylation reporter, beta-gal luminescence; efflux-impaired pdr1/pdr3 knockout yeast; score 100 = 6 SD above DMSO; actives 0.02% (n = 300,000);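 active means lowest replicate activity score at least 50, where 100 means six control SD above control mean; inconclusive means lowest score under 50 but half or more replicates reach 50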;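 further: yeast exposed to compound for 9 h at 30 °C; higher score means more reporter readthrough which indicates perturbed polyadenylation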
Lmaj promast: reduces viability of Leishmania major promastigotes | inhibition, % at 10 µM | AID 1063 | actives 9% (n = 200,000) | resazurin fluorescence viability; in the data active means inhibition above about 50%;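 further: promastigotes grown with compound for 44 hours at 28 °C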
Large screens that a line does not name were inactive. The entries come from a sample that favours hits as a whole.

COc1cccc(CN2CC(C(=O)N3CCN(c4ccc(Cl)cc4)CC3)CCC2=O)c1 (configuration not stated)	none (no result: Lmaj promast)
O=C(c1ccc([N+](=O)[O-])cc1[N+](=O)[O-])n1cnc2ccccc21	none
CCN(CC)CCN(Cc1cc2cc3c(cc2[nH]c1=O)OCCO3)C(=S)NCCCN(C)C	NALP1 yeast inh 44 (no result: Lmaj promast)
Cc1onc(C(N)=O)c1C(=O)Nc1ncc(C(F)(F)F)cc1Cl	none
COc1ccccc1C(=O)Nc1cc(Cl)ccc1O	none
CCc1nc(CNC(=O)C2CCC(=O)N(Cc3cccc(OC)c3)C2)no1 (configuration not stated)	none (no result: Lmaj promast)
CC(C)n1nnnc1SCC(=O)Nc1ccccc1N1CCOCC1	none (no result: Lmaj promast)
COCCn1c(C)cc(/C=C(\C#N)C(=O)OCC(=O)N(C)c2c(N)n(Cc3ccccc3)c(=O)[nH]c2=O)c1C	none (no result: NALP1 yeast inh, Lmaj promast)
CCOC(=O)c1c(C)n(C)c2ccc(OCC(O)Cn3c(C)nc4ccccc43)cc12 (configuration not stated)	none
Fc1ccccc1OCCCCCCN1CCCC1	Lmaj promast 98
CNC(=S)NCCN1CCOCC1	Lmaj promast 50.6
Cc1cc(NC2CCCC2)n2nc(C)c(-c3ccccc3)c2n1	T cruzi inh 60.4 (no result: Lmaj promast)
CCC(C)n1cnc2c(c1=O)c1nc3ccccc3nc1n2Cc1ccc(OC)cc1 (configuration not stated)	Calb FLC 98.0
CCC(Sc1nc(N)cc(=O)[nH]1)C(=O)Nc1cc(C)on1 (configuration not stated)	none
CCS(=O)(=O)N1CCC(NC(=O)C(Cc2ccc(OC)c(OC)c2)NC(C)=O)CC1 (configuration not stated)	none (no result: Lmaj promast)
COc1ccc(OC)c(NC(=O)c2cccc(NC(=O)c3ccccc3)c2)c1	none (no result: Lmaj promast)
Cc1noc(C)c1COC(=O)Cc1ccc(Br)cc1	none
CC(=O)c1c(C)[nH]c(C(=O)Nc2cccc(C(F)(F)F)c2)c1C	none (no result: Lmaj promast)
Cc1ccc2sc(N(CCCN(C)C)C(=O)c3ccc(S(=O)(=O)N4CCCCCC4)cc3)nc2c1C	T cruzi inh 57 (no result: NALP1 yeast inh, Lmaj promast)
Cc1ccc2c(c1)nc(-n1nc(C)cc1C)c1nnnn12	Calb FLC inconclusive
CCOc1cc(N2CCOCC2)c(OCC)cc1NC(=O)CN1C(=O)NC(Cc2ccccc2)C1=O (configuration not stated)	none
COC(=O)c1ccccc1NC1=C/C(=N\S(=O)(=O)c2cccs2)c2ccccc2C1=O	Lmaj promast 100
O=C(/C=C(/c1ccc(Cl)cc1)n1cncn1)c1ccccc1	Lmaj promast 94
CCOc1cc(CNCC(C)C)c(Cl)cc1OCC(=O)Nc1ccccc1	Lmaj promast 82
c1ccc(N2CCN(c3cnc4ccccc4n3)CC2)cc1	NALP1 yeast inh 39
Cc1c(CN2CCC(CO)(CCOc3ccccc3)CC2)c(=O)n(-c2ccccc2)n1C	NALP1 yeast inh 26
COc1ccc(N(CC(=O)N2CCCC2)S(=O)(=O)c2ccc(NC(C)=O)cc2)cc1	none (no result: Lmaj promast)
CCCCN(CCCC)CC(O)CN(c1cc([N+](=O)[O-])ccc1OC)S(=O)(=O)c1ccccc1 (configuration not stated)	Lmaj promast 71.2
Cc1ccc(-c2cc(C(=O)Nc3cnn(C45CC6CC(CC(C6)C4)C5)c3)no2)cc1	none
COCCCNC(=O)c1oc2ccc(S(=O)(=O)N(C)C3CCCCC3)cc2c1C	Lmaj promast 97
CC1(C)Cc2c(sc(NC(=O)C(=O)N3CCCCC3)c2C(=O)O)CO1	none (no result: Lmaj promast)
CCCN(CCC)CCCNC(=S)Nc1ccc2nc(N3CCN(CC)CC3)cc(C)c2c1	Lmaj promast 93.7
Cc1cc2c(cc(C(=O)OC(C(=O)NCc3ccco3)C(C)C)n2C)o1 (configuration not stated)	Lmaj promast 99
N#C/C(=C\c1ccccn1)c1ccccn1	none (no result: Lmaj promast)
CN(C)CCNC(=O)/C(=C/c1ccc(-c2cccc(Cl)c2)o1)NC(=O)c1ccccc1	Lmaj promast 100
COc1ccc(Cn2c(=O)c3cccnc3n(Cc3ccc([N+](=O)[O-])cc3)c2=O)cc1	NALP1 yeast inh 32
COc1cc(/C=C/C(=O)Nc2cc(C(F)(F)F)ccc2Cl)cc(OC)c1OC	Lmaj promast 67
Cc1ccccc1OCC(O)Cn1c2ccccc2c2ccccc21 (configuration not stated)	Lmaj promast 91
Cc1noc(C)c1NC(=O)Nc1ccc2c(c1)C(=O)N([C@H](C)CO)C[C@H](C)[C@@H](CN(C)C(=O)NC1CCCCC1)O2	none (no result: T cruzi inh, Calb FLC, NALP1 yeast inh, PolyA inhibitor, Lmaj promast)
Cc1ccc(N2C(=O)N3[C@H](c4ccc(F)cc4)[C@@H]4C(=O)N(C5CCCCC5)C(=O)[C@@H]4[C@]3(C)C2=O)cc1	none (no result: Lmaj promast)
Cc1ccccc1NC(=O)CSc1nc(N)c2c3c(sc2n1)CSC(C)(C)C3	none
CN(CC(=O)Nc1ccc(F)c(F)c1F)C(=O)c1ccc(-n2cncn2)c([N+](=O)[O-])c1	PolyA inhibitor inconclusive (no result: NALP1 yeast inh, Lmaj promast)
COc1ccc(CCNc2c([N+](=O)[O-])ncn2C)cc1OC	none (no result: NALP1 yeast inh, Lmaj promast)
Cc1ccccc1Cn1nc(C)c(NC(=O)C2c3ccccc3Oc3ccccc32)c1C	Lmaj promast 84
N#C/C(=C\c1cccnc1)c1ccc([N+](=O)[O-])cc1	none (no result: Lmaj promast)
COc1ccc(CCNC(=O)c2cc(C)oc2C)cc1	none (no result: Lmaj promast)
COc1ccc2c(=O)c3c(=O)n(Cc4ccco4)c(-c4ccccc4)nc3oc2c1	Lmaj promast 62
CCCCC(O)(CCCC)C(=O)NN(C(=O)OC)c1ccc(C)cc1	none (no result: Lmaj promast)
CCOC(=O)CNS(=O)(=O)c1cc(-c2nn(C)c(=O)c3ccccc23)ccc1C	none
COc1ccc(C(=O)/C=C/C(=O)N(Cc2ccc(F)cc2)C(C(=O)NC2CCCCC2)c2ccncc2)c(O)c1 (configuration not stated)	Lmaj promast 71
Cc1nc(C(N)=O)nc2ccccc12	none (no result: Lmaj promast)
CCn1c(N2CCN(S(=O)(=O)c3ccccc3C(F)(F)F)CC2)nc2ccccc21	Lmaj promast 74
CN(C)c1nc(N/N=C/c2ccccc2O)nc(Nc2ccc(F)cc2)n1	Calb FLC inconclusive, Lmaj promast 84
CSCC[C@H](N)C(=O)N1CCC(C(=O)N[C@H](C(=O)NCc2ccccc2F)C(C)C)CC1	none (no result: Lmaj promast)
Cc1ccc(C(=O)N/C(=C/c2ccc(-c3cccc([N+](=O)[O-])c3)o2)C(=O)NC(C)(C)C)cc1	Lmaj promast 82
Cc1ccc(-n2nc(C)cc2Nc2ncc(Cl)cc2Cl)cc1	none
